Only some compounds are listed: those with a hit (about 2.3% of all), similar ones and a draw of the others.
TRPC4 act: opens the mouse TRPC4 cation channel; Q9QUQ5; AID 2237; HEK293 TRPC4beta/mu-opioid, Fluo4 calcium fluorescence; active compounds read high; B-score at 10 µM; 310,000 compounds, 0.49% hits;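 active = B-score above 5 SD of library B-scores, and initial fluorescence ratio not above library mean plus 5 SD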;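 note: positive B-score marks a calcium rise read as TRPC4 activation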
Target sequence (Q9QUQ5 whole entry, looked up): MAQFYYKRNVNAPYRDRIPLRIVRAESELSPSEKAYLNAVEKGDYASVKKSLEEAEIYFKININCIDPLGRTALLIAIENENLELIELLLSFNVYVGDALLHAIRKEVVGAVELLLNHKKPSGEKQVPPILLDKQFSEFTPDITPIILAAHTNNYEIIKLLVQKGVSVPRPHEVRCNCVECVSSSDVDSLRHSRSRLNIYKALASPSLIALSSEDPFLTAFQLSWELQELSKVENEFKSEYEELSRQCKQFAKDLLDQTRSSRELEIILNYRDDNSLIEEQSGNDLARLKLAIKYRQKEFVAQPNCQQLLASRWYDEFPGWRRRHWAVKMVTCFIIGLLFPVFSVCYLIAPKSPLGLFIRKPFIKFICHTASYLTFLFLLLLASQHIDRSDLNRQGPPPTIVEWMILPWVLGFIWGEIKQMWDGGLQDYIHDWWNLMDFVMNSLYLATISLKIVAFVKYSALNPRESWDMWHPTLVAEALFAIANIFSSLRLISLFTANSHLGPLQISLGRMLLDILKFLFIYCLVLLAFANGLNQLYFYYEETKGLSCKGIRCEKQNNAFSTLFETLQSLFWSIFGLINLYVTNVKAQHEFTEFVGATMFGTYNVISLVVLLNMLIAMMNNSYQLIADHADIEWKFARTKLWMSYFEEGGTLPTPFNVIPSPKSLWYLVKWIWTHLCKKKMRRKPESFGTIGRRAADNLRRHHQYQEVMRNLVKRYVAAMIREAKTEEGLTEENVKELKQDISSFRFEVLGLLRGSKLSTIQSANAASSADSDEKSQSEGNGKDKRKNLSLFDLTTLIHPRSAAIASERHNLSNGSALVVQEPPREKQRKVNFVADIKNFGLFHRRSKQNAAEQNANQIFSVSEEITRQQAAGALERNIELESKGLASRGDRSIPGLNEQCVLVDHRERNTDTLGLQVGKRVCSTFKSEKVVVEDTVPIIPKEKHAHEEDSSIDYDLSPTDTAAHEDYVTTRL
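Technique: kinetic Fluo4 calcium fluorescence; Test system: TRPC4beta and mu-opioid receptor HEK293 stable cells; Measure: B-scored integrated calcium fluorescence ratio; Benchmarks: low control buffer alone, high control maximal DAMGO; Schedule: 45 min room-temperature Fluo4 loading, 110 s read.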
TRPC4 potent: allosterically enhances the mouse TRPC4 cation channel | Q9QUQ5 | HEK293 TRPC4beta/mu-opioid, DAMGO EC20, Fluo-4 Ca2+ flux; active compounds read high | B-score at 10 µM | 310,000 compounds, 0.42% hits | AID 2227;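 active = B-score of calcium response area above 5 SD of library B-scores, with initial fluorescence ratio within 5 SD of library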
TRPC6 inhibitor: inhibitors of mouse TRPC6 channel. Q61143. HEK293-TRPC6, membrane potential dye, ACh-evoked depolarization; active compounds read low. B-score at 10 µM. 310,000 compounds, 1.1% hits;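 active = B-score under library mean minus 3 SD, initial fluorescence not abnormally high, positive integrated signal ratio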;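 note: B-score derived from integrated fluorescence ratio over the kinetic read; more negative B-score means stronger inhibition of depolarization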
TRPC6 act: activators of mouse TRPC6 channel. Q61143. HEK293-TRPC6 membrane potential dye fluorescence; active compounds read high. B-score at 10 µM. 310,000 compounds, 0.13% hits;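 active = B-score of the integrated fluorescence ratio above library mean plus 3 SD, and starting fluorescence ratio within library mean plus 5 SD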;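 note: higher score means more depolarization so channel activation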
TRPC4 inh: inhibitors of mouse TRPC4 channel. Q9QUQ5. HEK293 TRPC4beta/mu-opioid, DAMGO-evoked Fluo4 calcium flux; active compounds read low. B-score at 10 µM. 300,000 compounds, 0.39% hits. AID 2247;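 active = B-score over 3 SD under the library average, no early fluorescence shift, positive overall ratio signal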
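Assay system – HEK293 line stably carrying TRPC4beta and mu-opioid receptor · Doses – single dose · Detection – Fluo4 calcium-dye fluorescence, kinetic read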
TRPC4 spec 2: second check of whether TRPC6 inhibitors also affect mouse TRPC4; HEK293 TRPC4/MOR, membrane potential dye fluorescence; channel activated by saturating DAMGO dose; inhibition, % at 10 µM; AID 2776; shares compounds with TRPC6 inhibitor; 920 compounds, 42% hits;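 active = compounds whose fluorescence signal differed from control wells by over 3 SD, either direction, in both duplicate plates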
TRPC4 spec: tests whether TRPC6 inhibitors also affect mouse TRPC4. shares compounds with TRPC6 inhibitor. 920 compounds, 61% hits. activity change, negative = inhibition, % at 10 µM. AID 2777. HEK293 TRPC4/mu-opioid, membrane potential fluorescence;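 active = rise or fall in signal beyond 3 SD of buffer-only wells in both replicate plates, either sign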;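 note: integrated kinetic ratio of fluorescence range over baseline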
HEK293 MPD ctr 2-1: second check of TRPC6 inhibitor effects in parental HEK293 cells; shares compounds with TRPC6 inhibitor; signal change vs control, % at 10 µM; 920 compounds, 31% hits; AID 2779; parental HEK293 membrane potential dye fluorescence; maximal acetylcholine challenge after compound addition;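 active = membrane potential signal moving either way by over 3 SD of the maximum-effect control, in both duplicate plates, meaning non-specific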
HEK293 MPD ctr-1: parental HEK293 nonspecific activity of TRPC6 inhibitors | shares compounds with TRPC6 inhibitor | parental HEK293 membrane potential dye fluorescence | membrane potential signal change, % at 10 µM | 920 compounds, 60% hits;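 active = membrane potential signal shifting up or down by more than 3 SD of buffer-only wells, on both duplicate plates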
HEK293 MPD ctr-2: counter-screen for TRPC6 modulators: effect in parental HEK293 cells; membrane potential signal change, % at 10 µM; 2,400 compounds, 51% hits; membrane potential dye fluorescence; shares compounds with TRPC6 inhibitor;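 active = membrane potential signal moves up or down beyond 5 SD from buffer-only wells, on both duplicate plates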
HEK293 MPD ctr 2-2: second check of TRPC6 modulator effects in parental HEK293 cells; inhibition, % at 10 µM; 2,400 compounds, 14% hits; shares compounds with TRPC6 inhibitor; membrane potential dye fluorescence; after compound, maximal acetylcholine stimulation;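 active = membrane potential signal drops by more than 5 SD from the mean control signal, in both duplicate plates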
TRPC4/MOR mod: mouse TRPC4 off-target activity of TRPC6 modulators. shares compounds with TRPC6 inhibitor. HEK293 TRPC4/mu-opioid, membrane potential fluorescence. percent change from control (negative = decrease, positive = increase), % at 10 µM. 2,400 compounds, 69% hits. AID 488927;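 active = membrane potential signal moved up or down beyond 5 SD of buffer control wells, in both duplicate plates, actives on both sides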
TRPC4/MOR inh 2: second check of whether TRPC6 modulators also affect mouse TRPC4; shares compounds with TRPC6 inhibitor; HEK293 TRPC4/mu-opioid, membrane potential dye fluorescence; stimulated with maximal-effect DAMGO; 2,400 compounds, 55% hits; inhibition, % at 10 µM;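 active = drop in membrane potential signal beyond 5 SD of the control wells in both duplicate plates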;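 note: TRPC4 counter screen for TRPC6 hits run under conditions tuned for TRPC6 not TRPC4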
TRPC6 block conf: confirmation of mouse TRPC6 inhibitors; shares compounds with TRPC6 inhibitor; HEK293-TRPC6, membrane potential dye, ACh-evoked depolarization; inhibition, % at 10 µM; 3,300 compounds, 43% hits;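 active = fluorescence ratio falls more than 5 SD below the full-stimulation control mean, in both duplicate runs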;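 note: integrated fluorescence ratio of peak minus minimum over baseline after agonist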
TRPC6 act conf: confirmation of mouse TRPC6 activators | activation, % at 10 µM | shares compounds with TRPC6 inhibitor | HEK293-TRPC6 membrane potential dye fluorescence, FDSS | 2,800 compounds, 11% hits;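 active = ratio signal rise beyond 5 SD above unstimulated control wells' mean, seen in both duplicate runs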
Each line names hits and unclear results; the compound was inactive in the other large screens (follow-up assays come after a bar, where shown); ! = not active in a repeat.

C[C@@H](NC(=O)c1cc2c([nH]c3ccccc32)c(-c2ccccc2)n1)C(=O)O	none
CN(C)c1ccc(N=Nc2ccccc2C(=O)OCC(=O)NCC2CCCCC2)cc1	none
CCOC(=O)Cn1c(=O)oc2cc(S(=O)(=O)N3CCCC(C(=O)OCC)C3)ccc21 (stereo not drawn)	none
CCN1CCN(C(=O)c2ccc(C)c(S(=O)(=O)Nc3cccc(C)c3)c2)CC1	TRPC6 inhibitor -5.8 | HEK293 MPD ctr-2 inactive | HEK293 MPD ctr 2-2 inactive | TRPC4/MOR mod inactive | TRPC4/MOR inh 2 inactive | TRPC6 block conf inactive | TRPC6 act conf inactive
CCNC(=O)c1cc2c(=O)n3cccc(C)c3nc2n(Cc2ccc(C)cc2)c1=N	TRPC6 inhibitor -6.1 | HEK293 MPD ctr-2 -146% | HEK293 MPD ctr 2-2 inactive | TRPC4/MOR mod -28% | TRPC4/MOR inh 2 40% | TRPC6 block conf inactive | TRPC6 act conf inactive
CCOC(=O)c1c(C)oc2c(CC(=O)c3ccccc3)c(Cl)c(O)c(O)c12	TRPC6 inhibitor -9 | TRPC4 spec 2 inactive | TRPC4 spec inactive | HEK293 MPD ctr 2-1 inactive | HEK293 MPD ctr-1 inactive | TRPC6 block conf inactive | TRPC6 act conf inactive
O=C(CN1CCCC1)N1c2ccccc2Sc2ccc(C(F)(F)F)cc21	TRPC6 inhibitor -5.57 | HEK293 MPD ctr-2 inactive | HEK293 MPD ctr 2-2 inactive | TRPC4/MOR mod 12.0% | TRPC4/MOR inh 2 inactive | TRPC6 block conf 53.0%
CCCCN(C)C(=O)c1cn(C)c2ccc(S(=O)(=O)N3CCC(C)CC3)cc2c1=O	none
CCCCCCn1cc(C(=O)O)c(=O)c2cc(F)c(N3CCN(C)CC3)cc21	TRPC6 inhibitor -5.5 | HEK293 MPD ctr-2 -268% | HEK293 MPD ctr 2-2 70% | TRPC4/MOR mod -52% | TRPC4/MOR inh 2 52% | TRPC6 block conf 44% | TRPC6 act conf inactive
Oc1ccccc1N=Cc1c(O)ccc2ccccc12	TRPC6 inhibitor -5.3 | HEK293 MPD ctr-2 inactive | HEK293 MPD ctr 2-2 inactive | TRPC4/MOR mod 38% | TRPC4/MOR inh 2 inactive | TRPC6 block conf inactive
OC(CNCc1ccccc1)(c1ccc(F)cc1)c1ccc(F)cc1	TRPC6 inhibitor -5.34 | HEK293 MPD ctr-2 159.5% | HEK293 MPD ctr 2-2 inactive | TRPC4/MOR mod 36.0% | TRPC4/MOR inh 2 56.5% | TRPC6 block conf inactive

Screening data: PubChem, Johns Hopkins Ion Channel Center
